Data from ChEMBL document CHEMBL5506039, “Discovery and Optimization of Tambjamines as a Novel Class of Antileishmanial Agents” (J Med Chem, 2024).

What was measured:
Leishmania mexicana [1] = test: Antileishmanial activity against Leishmania mexicana MNYC/BZ/62/M379 amastigotes expressing red-shifted firefly luciferase from integrated ribosomal (28S) RNA locus infected in mouse J774.A1 cells assessed as parasite survival at 0.1 uM measured after 96 hrs by luminescence based analysis relative to control; format: functional; conditions: MNYC/BZ/62/M379, J774.A1
[2] = Therapeutic index, ratio of EC50 for mouse J774.A1 cells to EC50 for antileishmanial activity against Leishmania mexicana MNYC/BZ/62/M379 amastigotes expressing red-shifted firefly luciferase from integrated ribosomal (28S) RNA locus infected in mouse J774.A1 cells; format: toxicity, cell-based; conditions: read-out: TI
[3] = Cytotoxicity against mouse J774.A1 cells assessed as reduction in cell survival measured after 96 hrs by SYBR Green II dye based analysis; format: toxicity
How it was run: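 Uninfected J774A.1 macrophages, 1 × 10⁴ cells/well in DMEM/10% HI-FBS, reattached 3 h, then exposed to compounds for 96 h. DNA content read after lysis with SYBR Green II (1:1000 in 1% Triton/PBS), 1 h dark at room temperature, fluorescence Ex 485/Em 535.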

Leishmania mexicana [4] = test: Antileishmanial activity against Leishmania mexicana MNYC/BZ/62/M379 amastigotes expressing red-shifted firefly luciferase from integrated ribosomal (28S) RNA locus infected in mouse J774.A1 cells assessed as reduction in parasite survival measured after 96 hrs by luminescence based analysis; format: functional, organism-based; conditions: MNYC/BZ/62/M379, J774.A1, 96 h
How it was run: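 J774A.1 macrophages infected with stationary-phase luciferase-expressing promastigotes at 10:1 parasites:macrophage, overnight at 37 °C, 5% CO₂. Non-internalized parasites washed off and 1 × 10⁴ cells/well replated in MEM/10% HI-FBS. Compounds in DMSO added as serial 3-fold dilutions (typically 10 μM–1 nM) for 96 h. Luciferase luminescence read; EC50 from log-transformed sigmoidal variable-slope fit. Mean ± SD of ≥2 independent experiments.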

[5] = Cytotoxicity against mouse J774.A1 cells assessed as cell survival at 0.1 uM measured after 96 hrs by SYBR Green II dye based analysis relative to control; format: toxicity; conditions: read-out: Survival
How it was run: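 Uninfected J774A.1 mouse macrophages were plated at 1 × 10⁴ cells/well in DMEM with 10% heat-inactivated FBS and left 3 h at 37 °C to reattach. Compounds were added from DMSO, and analogues were screened at 0.1 μM. After 96 h at 37 °C in 5% CO₂, medium was removed. SYBR Green II (1:1000 in 1% Triton/PBS) was added for 1 h in the dark at room temperature, and fluorescence was read at Ex 485/Em 535 as a DNA-content measure of viability.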

[6] = Metabolic stability in pre-warmed pooled human liver microsomes assessed as half life at 1 uM measured upto 60 mins by LC-MS analysis; format: ADME, Microsome
How it was run: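 Compound at 1 μM final with 0.5 mg/mL pooled human or mouse liver microsomes, 1.3 mM NADP and 3.3 mM MgCl₂ in 100 mM potassium phosphate, pH 7.4. Reaction started with 1 U/mL G6PD at 37 °C with shaking.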

Row | SMILES | survival at 0.1 µM (Leishmania mexicana [1]) [%] | selectivity ratio [2] | EC50 at 96 h [3] [µM] | EC50 (Leishmania mexicana [4]) [µM] | viability at 96 h, 0.1 µM [5] [%] | half-life at 1 µM [6] [min]
1 | COC1=CC(c2ccc[nH]2)=N/C1=C\Nc1ccc(OC(F)(F)F)cc1.Cl | 18.9 | > 14 | > 1 | 0.0725 | 89.6 | > 60
2 | COC1=CC(c2ccc(Cc3ccc(OC)cc3)[nH]2)=N/C1=C\NC1CCCC1.Cl | 1.4 | 30 | 0.717 | 0.0238 | 86.6 | 11.7
3 | Clc1ccc(OC2=CC(c3ccc[nH]3)=N/C2=C\NC2CCCCCC2)cc1 | 19.8 | 5.8 | 0.367 | 0.0637 | 100 | 
4 | C[C@H]1CC[C@@H](N/C=C2\N=C(c3ccc[nH]3)C=C2Oc2ccc(OC(F)(F)F)cc2)CC1 | 79.9 |  |  |  | 112 | 
5 | FC(F)(F)Oc1ccc(OC2=CC(c3ccc[nH]3)=N/C2=C\NCC2CCCCCC2)cc1 | 42.9 | 4.3 | 0.717 | 0.167 | 97.6 | 
6 | COc1ccc(Oc2ccc(N/C=C3\N=C(c4ccc[nH]4)C(C)=C3C)cc2)cc1 | 108 |  |  |  | 65.9 | 
7 | CCCCCCCCCCCN/C=C1\N=C(c2ccc[nH]2)C=C1Oc1ccc(OC(F)(F)F)cc1 | 58 |  |  |  | 96.7 | 
8 | COC1=CC(c2ccc(Cc3ccc(OC)cc3)[nH]2)=N/C1=C\NC1CCCCCCC1.Cl | -0.11 | 35 | 0.547 | 0.0158 | 84.8 | 50.8
9 | CC1=C/C(=C/NC2CCCCCC2)N=C1c1ccc[nH]1 | 89 |  |  |  | 127 | 
10 | CC1=C(C)/C(=C/NCC2CCCCCC2)N=C1c1ccc[nH]1 | 14.2 | 17 | 1.6 | 0.0917 | 53.2 | 
11 | Cc1ccc(N/C=C2\N=C(c3ccc[nH]3)C3=C2CCCC3)cc1.Cl | 112 |  |  |  | 95.1 | 42.1
12 | CCC1=C/C(=C/NC2CCCCCC2)N=C1c1ccc[nH]1 | 33.9 |  |  |  | 32.2 | 
13 | CCCCCCN/C=C1\N=C(c2ccc[nH]2)C=C1Oc1ccc(OC(F)(F)F)cc1 | 46.1 | 3.6 | 1.1 | 0.303 | 110 | 
14 | CCC1=C(CC)/C(=C/NC2CCCCCC2)N=C1c1ccc[nH]1 | 27.5 |  |  |  | 26.7 | 
15 | C(/NC1CCCCCCC1)=C1/N=C(c2ccc[nH]2)C2=C1CCCC2 | 33.4 |  |  |  | 75.8 | 
16 | FC(F)(F)Oc1ccc(OC2=CC(c3ccc[nH]3)=N/C2=C\N[C@H]2CC[C@H](C(F)(F)F)CC2)cc1 | 33.2 | 9.6 | 0.852 | 0.0887 | 108 | 
17 | COC1=CC(c2ccc[nH]2)=N/C1=C\NC1CCCCC1 | 7.33 | > 25 | > 1 | 0.0405 | 88.9 | 
18 | FC(F)(F)Oc1ccc(OC2=CC(c3ccc[nH]3)=N/C2=C\NC2CCCCCC2)cc1 | 43 | 4.1 | 0.642 | 0.155 | 82.8 | 
19 | FC(F)(F)Oc1ccc(OC2=CC(c3ccc[nH]3)=N/C2=C\NC2CCCCCCC2)cc1 | 37.6 | 9.9 | 0.982 | 0.099 | 92.9 | 
20 | COC1=CC(c2ccc[nH]2)=N/C1=C\NC1CCN(Cc2ccccc2)CC1 | 24.6 | 7.9 | 0.625 | 0.0795 | 124 | 
21 | COC1=CC(c2ccc(Cc3ccc(OC)cc3)[nH]2)=N/C1=C\NC1CCCCC1.Cl | 0.01 | 42 | 0.946 | 0.0226 | 84.6 | 19.7
22 | Fc1cc(F)cc(OC2=CC(c3ccc[nH]3)=N/C2=C\NC2CCCCCC2)c1 | 87.2 |  |  |  | 65.8 | 
23 | COC1=CC(c2ccc(Cc3ccc(OC)cc3)[nH]2)=N/C1=C\NC1CCCCCC1.Cl | -0.11 | 59 | 0.959 | 0.0162 | 84.6 | 25.6

Row | SMILES | survival at 0.1 µM (Leishmania mexicana [1]) [%] | selectivity ratio [2] | EC50 at 96 h [3] [µM] | EC50 (Leishmania mexicana [4]) [µM] | viability at 96 h, 0.1 µM [5] [%] | half-life at 1 µM [6] [min]
24 | CCc1ccc(C2=N/C(=C\NC3CCCCCC3)C(OC)=C2)[nH]1.Cl | 0.3 | 14 | 0.512 | 0.0371 | 52.5 | > 60
25 | CCCCCCCCCCCN/C=C1\N=C(c2ccc[nH]2)C=C1OC | 11.9 | > 21 | > 1 | 0.0475 | 112 | 
26 | FC(F)(F)Oc1ccc(C2=CC(c3ccc[nH]3)=N/C2=C\NC2CCCCCC2)cc1 | 77.9 |  |  |  | 95.8 | 
27 | COC1=CC(c2ccc[nH]2)=N/C1=C\Nc1cccc(Cl)c1.Cl | 13.6 | 6.2 | 0.57 | 0.0915 | 65.3 | > 60
28 | CCC1=C/C(=C/NC2CCCCCCC2)N=C1c1ccc[nH]1 | 34.6 |  |  |  | 35.8 | 
29 | COC1=CC(c2ccc[nH]2)=N/C1=C\Nc1ccccc1OC(F)(F)F | 69.9 |  |  |  | 81 | 
30 | C[C@H]1CC[C@H](N/C=C2\N=C(c3ccc[nH]3)C=C2c2ccc(OC(F)(F)F)cc2)CC1 | 81.6 |  |  |  | 116 | 
31 | CC1=C(C)/C(=C/Nc2ccc(C)cc2)N=C1c1ccc[nH]1 | 74 |  |  |  | 54.2 | 
32 | CC1=C(C)/C(=C/NC2CCCCCC2)N=C1c1[nH]c(C)cc1C | 43.8 |  |  | 0.182 | 56.8 | 
33 | CC1=C(C)/C(=C/NC23CC4CC(CC(C4)C2)C3)N=C1c1[nH]c(C)cc1C | 12.5 | 14 | 0.667 | 0.0465 | 93.2 | 
34 | COC1=CC(c2ccc[nH]2)=N/C1=C\Nc1ccc(Cl)cc1 | 9.85 | > 21 | > 1 | 0.047 | 95.4 | 
35 | CCCCCCCCCCCCCCCCOP(=O)([O-])OCC[N+](C)(C)C [MILTEFOSINE] | 0.02 | > 29 | > 100 | 3.46 | 39.2 | 
36 | CCC1=C(CC)/C(=C/NC2CCCCCCC2)N=C1c1ccc[nH]1 | 17 |  |  |  | 29.5 | 
37 | Clc1ccc(N/C=C2\N=C(c3ccc[nH]3)C3=C2CCCC3)cc1 | 103 |  |  |  | 67.2 | 
38 | CC1=C(C)/C(=C/Nc2ccc(OC(F)(F)F)cc2)N=C1c1ccc[nH]1 | 102 |  |  |  | 77.2 | 
39 | CC1=C(C)/C(=C/Nc2ccc(Oc3ccc(C)cc3)cc2)N=C1c1ccc[nH]1 | 111 |  |  |  | 66.2 | 
40 | FC(F)(F)Oc1ccc(OC2=CC(c3ccc[nH]3)=N/C2=C\NC2CCCCC2)cc1 | 52.7 | 11.7 | 0.982 | 0.084 | 81.3 | 
41 | C[C@H]1CC[C@H](N/C=C2\N=C(c3ccc[nH]3)C=C2Oc2ccc(Cl)cc2)CC1 | 27.5 | 4.4 | 0.321 | 0.0723 | 80.1 | 
42 | FC(F)(F)Oc1ccc(N/C=C2\N=C(c3ccc[nH]3)C3=C2CCCC3)cc1 | 84.9 |  |  |  | 92.7 | 
43 | CC1=C(C)/C(=C/Nc2ccc(Cl)cc2)N=C1c1ccc[nH]1 | 92.2 |  |  |  | 88.1 | 
44 | CC1=C/C(=C/NC2CCCCCCC2)N=C1c1ccc[nH]1 | 48.6 |  |  |  | 150 | 
45 | C[C@H]1CC[C@H](N/C=C2\N=C(c3ccc[nH]3)C=C2Oc2cc(F)cc(F)c2)CC1 | 96.2 |  |  |  | 55.3 | 
